Assays:
Type in all cases: functional, cell-based
[1] = Anticancer activity against human 1205 Lu cells assessed as inhibition of cell growth after 24 hrs by MTT assay
How it was run: (§1)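 MTT assay at 3,000 cells/well. Cells treated with DMSO or seven concentrations from 0.5 to 50 µM for 24, 48 or 72 h. MTT added 3 h before the end point; formazan dissolved in DMSO and read at 570 and 630 nm. IC50 is the concentration giving 50% growth inhibition. Media: PANC-1, BxPC3 and 1205Lu in DMEM; DU145 and A549 in RPMI 1640; HT29, HCT116 and RKO in McCoy's 5A, all with 10% FBS and pen/strep, at 37 °C and 5% CO2.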

[2] = Anticancer activity against human 1205 Lu cells assessed as inhibition of cell growth after 48 hrs by MTT assay; how it was run: as §1
[3] = Anticancer activity against human 1205 Lu cells assessed as inhibition of cell growth after 72 hrs by MTT assay; how it was run: as §1
[4] = system: A549; assay: Anticancer activity against human A549 cells assessed as inhibition of cell growth after 24 hrs by MTT assay; settings: A549, 24 h; how it was run: as §1
[5] = system: A549; assay: Anticancer activity against human A549 cells assessed as inhibition of cell growth after 48 hrs by MTT assay; settings: A549, 48 h; how it was run: as §1
[6] = system: A549; assay: Anticancer activity against human A549 cells assessed as inhibition of cell growth after 72 hrs by MTT assay; settings: A549, 72 h; how it was run: as §1
[7] = Anticancer activity against human DU145 cells assessed as inhibition of cell growth after 24 hrs by MTT assay; settings: DU-145, 24 h; how it was run: as §1
[8] = Anticancer activity against human DU145 cells assessed as inhibition of cell growth after 48 hrs by MTT assay; settings: DU-145, 48 h; how it was run: as §1
[9] = Anticancer activity against human DU145 cells assessed as inhibition of cell growth after 72 hrs by MTT assay; settings: DU-145, 72 h; how it was run: as §1
[10] = Anticancer activity against human HCT116 cells assessed as inhibition of cell growth after 24 hrs by MTT assay; settings: HCT-116, 24 h; how it was run: as §1
[11] = Anticancer activity against human HCT116 cells assessed as inhibition of cell growth after 48 hrs by MTT assay; settings: HCT-116, 48 h; how it was run: as §1
[12] = Anticancer activity against human HCT116 cells assessed as inhibition of cell growth after 72 hrs by MTT assay; settings: HCT-116, 72 h; how it was run: as §1
[13] = Anticancer activity against human PANC1 cells assessed as inhibition of cell growth after 24 hrs by MTT assay; settings: PANC-1, 24 h; how it was run: as §1
[14] = Anticancer activity against human PANC1 cells assessed as inhibition of cell growth after 48 hrs by MTT assay; settings: PANC-1, 48 h; how it was run: as §1
[15] = Anticancer activity against human PANC1 cells assessed as inhibition of cell growth after 72 hrs by MTT assay; settings: PANC-1, 72 h; how it was run: as §1
[16] = Anticancer activity against human BxPC3 cells assessed as inhibition of cell growth after 24 hrs by MTT assay; settings: BXPC-3, 24 h; how it was run: as §1
[17] = Anticancer activity against human BxPC3 cells assessed as inhibition of cell growth after 48 hrs by MTT assay; settings: BXPC-3, 48 h; how it was run: as §1
[18] = Anticancer activity against human BxPC3 cells assessed as inhibition of cell growth after 72 hrs by MTT assay; settings: BXPC-3, 72 h; how it was run: as §1

| SMILES | IC50 [1] | IC50 [2] | IC50 [3] | IC50 [4] | IC50 [5] | IC50 [6] | IC50 [7] | IC50 [8] | IC50 [9] | IC50 [10] | IC50 [11] | IC50 [12] | IC50 [13] | IC50 [14] | IC50 [15] | IC50 [16] | IC50 [17] | IC50 [18] |
| --- | --- | --- | --- | --- | --- | --- | --- | --- | --- | --- | --- | --- | --- | --- | --- | --- | --- | --- |
| COc1cc2oc(=O)cc(CSC(=N)N)c2cc1OC | > 50 µM | > 50 µM | 37.4 µM | > 50 µM | > 50 µM | > 50 µM | > 50 µM | > 50 µM | > 50 µM | > 50 µM | > 50 µM | > 50 µM | > 50 µM | > 50 µM | > 50 µM | > 50 µM | > 50 µM | > 50 µM |
| N=C(N)[Se]Cc1cc2c(cc1Br)OCO2 | > 50 µM | > 50 µM | 21.8 µM | > 50 µM | > 50 µM | 36.3 µM | > 50 µM | > 50 µM | > 50 µM | > 50 µM | 31.8 µM | 23.9 µM | > 50 µM | 24.7 µM | 16.5 µM | > 50 µM | > 50 µM | 36.9 µM |
| N=C(N)[Se]Cc1c2ccccc2nc2ccccc12 | 13 µM | 16.7 µM | 11.6 µM | 34.4 µM | 14.9 µM | 6.2 µM | 31.8 µM | 14.9 µM | 12.9 µM | 31.8 µM | 16.7 µM | 14.4 µM | 12.1 µM | 11.6 µM | 9.8 µM | 20.4 µM | 10.5 µM | 8.2 µM |
| N=C(N)SCc1c2ccccc2nc2ccccc12 | > 50 µM | > 50 µM | > 50 µM | > 50 µM | > 50 µM | > 50 µM | > 50 µM | > 50 µM | > 50 µM | > 50 µM | > 50 µM | 45.1 µM | > 50 µM | > 50 µM | > 50 µM | > 50 µM | > 50 µM | 46.3 µM |
| N=C(N)SCc1ccc2ccccc2n1 | > 50 µM | > 50 µM | 39.2 µM | > 50 µM | > 50 µM | > 50 µM | > 50 µM | > 50 µM | 31.6 µM | > 50 µM | 28.5 µM | 22.9 µM | > 50 µM | > 50 µM | > 50 µM | > 50 µM | 37.3 µM | 25.7 µM |
| N=C(N)[Se]Cc1ccc2ccccc2n1 | 14.4 µM | 9.9 µM | 7.1 µM | 39.6 µM | 15.1 µM | 8.1 µM | 19.6 µM | 11.6 µM | 7.3 µM | 29.7 µM | 19.6 µM | 10.6 µM | 18 µM | 15.9 µM | 9.6 µM | 36.6 µM | 17 µM | 7.8 µM |
| Cc1noc(C)c1C[Se]C(=N)N | > 50 µM | > 50 µM | 3.4 µM | > 50 µM | 2.8 µM | 1.2 µM | > 50 µM | 22 µM | 7.4 µM | > 50 µM | 45 µM | 4.6 µM | > 50 µM | 37.4 µM | 13.6 µM | > 50 µM | 6.8 µM | 2.4 µM |
| Cc1noc(C)c1CSC(=N)N | > 50 µM | > 50 µM | > 50 µM | > 50 µM | > 50 µM | > 50 µM | > 50 µM | > 50 µM | > 50 µM | > 50 µM | > 50 µM | > 50 µM | > 50 µM | > 50 µM | > 50 µM | > 50 µM | > 50 µM | 47.2 µM |
